Laboratory results from article PMC2885802 (Current radiopharmaceuticals, 2010).

Experiments:
αvβ3 = αvβ3 antagonist; not measured here, no ref given; cited from earlier work
[1] = guanidino group of IAC; ref not given; cited from earlier work
[2] = Stability study in mouse serum; type: in vitro ADME; details: 37 °C; for % of 99mTc radioactivity associated with 99mTcO4−1: mouse serum, 18 h; for % intact when incubated in serum: 18 hrs
Method in brief: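 Purified 99mTc-labeled test compound (116 μCi, 4.29 MBq) was added to mouse serum containing 0.04% sodium azide, buffered with sodium phosphate pH 7.2, and held at 37 °C. Timed aliquots went to size-exclusion HPLC (TSK G3000SWXL; 0.067 M sodium phosphate/0.10 M KCl, pH 6.8; 1.0 ml/min) with UV and online radioactivity detection. Intact, protein-bound and 99mTcO4− fractions were measured; N ≥ 3.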

human integrin αvβ3 = human integrin αvβ3 (Homo sapiens, UniProt P05106+P06756); assay: Receptor-binding assay; details: 0.8 μM αvβ3, 37 °C, 3 hrs, n = 4
Chain of human integrin αvβ3 (P06756 31-889 limits assumed): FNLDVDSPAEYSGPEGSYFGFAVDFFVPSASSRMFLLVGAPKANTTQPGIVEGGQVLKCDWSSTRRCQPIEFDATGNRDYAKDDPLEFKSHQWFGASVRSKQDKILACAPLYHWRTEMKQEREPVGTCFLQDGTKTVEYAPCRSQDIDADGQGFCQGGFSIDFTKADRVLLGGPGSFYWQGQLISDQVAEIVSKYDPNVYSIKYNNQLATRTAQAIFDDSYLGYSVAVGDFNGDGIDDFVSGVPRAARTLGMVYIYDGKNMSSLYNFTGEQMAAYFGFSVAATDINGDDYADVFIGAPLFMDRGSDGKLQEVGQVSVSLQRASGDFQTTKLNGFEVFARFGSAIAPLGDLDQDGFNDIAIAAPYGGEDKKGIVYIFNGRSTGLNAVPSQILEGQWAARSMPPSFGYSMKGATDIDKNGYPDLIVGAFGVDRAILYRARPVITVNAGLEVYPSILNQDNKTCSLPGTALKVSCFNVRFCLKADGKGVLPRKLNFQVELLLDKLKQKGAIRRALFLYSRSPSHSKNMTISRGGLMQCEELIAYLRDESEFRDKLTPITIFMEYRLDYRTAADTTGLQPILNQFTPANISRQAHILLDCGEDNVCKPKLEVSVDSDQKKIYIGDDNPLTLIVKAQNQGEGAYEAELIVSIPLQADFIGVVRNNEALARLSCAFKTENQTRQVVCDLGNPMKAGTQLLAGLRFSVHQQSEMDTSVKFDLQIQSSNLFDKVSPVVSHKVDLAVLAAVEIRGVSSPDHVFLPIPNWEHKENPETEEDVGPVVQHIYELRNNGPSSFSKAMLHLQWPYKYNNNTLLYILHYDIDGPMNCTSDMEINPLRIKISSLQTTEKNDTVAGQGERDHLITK
Chain of human integrin αvβ3 (P06756 891-1048 partner limits assumed): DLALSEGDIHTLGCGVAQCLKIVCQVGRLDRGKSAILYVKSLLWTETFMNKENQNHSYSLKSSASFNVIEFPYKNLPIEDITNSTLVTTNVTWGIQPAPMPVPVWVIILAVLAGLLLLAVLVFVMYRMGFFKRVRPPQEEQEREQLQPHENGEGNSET
Chain of human integrin αvβ3 (P05106 27-788): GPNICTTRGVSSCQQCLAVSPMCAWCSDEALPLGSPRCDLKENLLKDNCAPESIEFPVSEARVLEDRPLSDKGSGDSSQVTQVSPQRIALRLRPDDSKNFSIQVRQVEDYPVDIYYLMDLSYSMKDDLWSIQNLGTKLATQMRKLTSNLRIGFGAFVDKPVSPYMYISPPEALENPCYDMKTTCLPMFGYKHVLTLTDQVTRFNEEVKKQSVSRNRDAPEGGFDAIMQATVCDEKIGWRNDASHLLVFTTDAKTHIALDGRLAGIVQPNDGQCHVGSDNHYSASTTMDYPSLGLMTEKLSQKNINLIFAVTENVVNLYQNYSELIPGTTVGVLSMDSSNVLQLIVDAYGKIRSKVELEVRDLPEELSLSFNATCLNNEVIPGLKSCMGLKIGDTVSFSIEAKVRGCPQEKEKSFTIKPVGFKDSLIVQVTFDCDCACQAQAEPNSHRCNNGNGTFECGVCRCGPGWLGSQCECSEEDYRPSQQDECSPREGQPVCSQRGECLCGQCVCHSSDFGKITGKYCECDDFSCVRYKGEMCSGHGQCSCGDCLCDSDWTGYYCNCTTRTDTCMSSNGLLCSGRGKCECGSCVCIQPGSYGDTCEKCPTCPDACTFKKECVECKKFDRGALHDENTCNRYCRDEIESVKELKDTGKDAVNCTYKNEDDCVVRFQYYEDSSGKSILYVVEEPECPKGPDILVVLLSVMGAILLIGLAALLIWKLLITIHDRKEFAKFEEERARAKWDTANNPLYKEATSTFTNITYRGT
Method in brief: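 Purified 99mTc-labeled test compound (1.1×10^6 cpm, <2.5 pmol) was incubated with 2.6 to 51.2 pmol human integrin αvβ3 in PBS pH 7.2 at 37 °C for 3 hrs. Non-specific binding was taken with a 250-fold molar excess of unlabeled antagonist. Bound (7 min) and free (15 min) label were separated by size-exclusion HPLC (TSK G3000SWXL).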

[3] = test system: receptor-positive M21 human melanoma xenografts; assay: Biodistribution study in nude mice bearing M21 xenografts; type: in vivo; details: for tumor uptake with co-injection of antagonist: co-injection of 200 μg unlabeled IA; for tumor uptake: 1 h after i.v. injection; for excretion route: inferred from whole-body retention
Method in brief: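 Athymic nude mice carried s.c. right-flank xenografts from 3 × 10^6 M21 cells (grown in RPMI 1640, 10% FBS, 1% penicillin-streptomycin, 5% CO2). At about 200 mm3 tumor size, mice received i.v. 99mTc-labeled test compound (6.25 μCi, 0.231 MBq/6 pmol in PBS with 1% BSA). They were euthanized at set times for tissue %ID/g and tumor-to-organ ratios; n=4~15 per time point.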

Stability in PBS = type: physicochemical; details: 18-h period of incubation

## CC(C)(CN)CNC(=O)NCCS(=O)(=O)N[C@@H](CNC(=O)c1ccc(OCCNC2=NCCCN2)cc1)C(=O)O.Cl [IAC, 4-[2-(3,4,5,6-tetrahydropyrimidin-2-ylamino)-ethyloxy]benzoyl-2-(S)-[N-(3-aminoneopenta-1-carbamyl)]-aminoethylsulfonylamino-β-alanine hydrochloride]
αvβ3
  IC50: 2.94 nM
[1]
  pKa: ~ 12

## ^99mTc PDA (tricin)/HYNIC-IAC [P2]
[2]
  % of 99mTc radioactivity associated with 99mTcO4−1: 9%
  % intact when incubated in serum: 77%
Human integrin αvβ3
  receptor-bindability (% bound to αvβ3): 51.05 ± 14.05%
[3]; 4-h period
  accumulation in liver and intestine compared with P1: significantly higher accumulation
[3]; 1 h
  Tumor-to-organ ratio, Blood: 1.83±0.16
  Tumor-to-organ ratio, Bone: 1.48±0.37
  Tumor-to-organ ratio, Heart: 2.64±0.36
  Tumor-to-organ ratio, Intestine: 0.15±0.01
  Tumor-to-organ ratio, Kidney: 0.62±0.05
  Tumor-to-organ ratio, Liver: 0.46±0.27
  Tumor-to-organ ratio, Lung: 0.83±0.22
  Tumor-to-organ ratio, Muscle: 3.85±1.64
  Tumor-to-organ ratio, Spleen: 1.09±0.15
  Tumor-to-organ ratio, Stomach: 0.40±0.12
  whole-body retention: 57.84 ± 5.15 % ID
  tumor uptake with co-injection of antagonist: 0.96 ± 0.30 % ID/g
[3]
  tumor uptake: 2.13±0.17 % ID/g
  excretion route: excreted to a larger extent via the hepatobiliary system
[3]; 2 h
  Tumor-to-organ ratio, Blood: 2.58±0.25
  Tumor-to-organ ratio, Bone: 2.73±0.54
  Tumor-to-organ ratio, Heart: 3.85±0.57
  Tumor-to-organ ratio, Intestine: 0.11±0.02
  Tumor-to-organ ratio, Kidney: 0.81±0.07
  Tumor-to-organ ratio, Liver: 0.45±0.30
  Tumor-to-organ ratio, Lung: 1.34±0.51
  Tumor-to-organ ratio, Muscle: 5.75±1.56
  Tumor-to-organ ratio, Spleen: 1.95±0.27
  Tumor-to-organ ratio, Stomach: 0.29±0.09
[3]; 4 h
  Tumor-to-organ ratio, Blood: 3.15±0.25
  Tumor-to-organ ratio, Bone: 3.76±1.36
  Tumor-to-organ ratio, Heart: 3.88±0.90
  Tumor-to-organ ratio, Intestine: 0.07±0.00
  Tumor-to-organ ratio, Kidney: 0.78±0.04
  Tumor-to-organ ratio, Liver: 0.40±0.17
  Tumor-to-organ ratio, Lung: 2.71±0.95
  Tumor-to-organ ratio, Muscle: 6.33±1.57
  Tumor-to-organ ratio, Spleen: 1.54±0.40
  Tumor-to-organ ratio, Stomach: 0.27±0.05
  whole-body retention: 54.04 ± 3.57 % ID
[3]; 4 h relative to 1 h
  radioactivity at 1 h remained in the tumor at 4 h: 62%
Stability in PBS
  stability in PBS: stable

## ^99mTc EDDA2/HYNIC-IAC [P1]
[2]
  % of 99mTc radioactivity associated with 99mTcO4−1: 3%
  % intact when incubated in serum: 84%
Human integrin αvβ3
  receptor-bindability (% bound to αvβ3): 78.02 ± 13.48%
[3]; 4-h period
  tumor uptake value over time: remained relatively unchanged
[3]; 0.3 h
  Tumor-to-organ ratio, Blood: 0.90±0.20
  Tumor-to-organ ratio, Bone: 1.29±0.23
  Tumor-to-organ ratio, Heart: 1.91±0.43
  Tumor-to-organ ratio, Intestine: 0.66±0.07
  Tumor-to-organ ratio, Kidney: 0.51±0.12
  Tumor-to-organ ratio, Liver: 0.72±0.12
  Tumor-to-organ ratio, Lung: 0.72±0.10
  Tumor-to-organ ratio, Muscle: 3.04±0.68
  Tumor-to-organ ratio, Spleen: 0.71±0.07
  Tumor-to-organ ratio, Stomach: 0.54±0.13
[3]; 1 h
  Tumor-to-organ ratio, Blood: 1.38±0.48
  Tumor-to-organ ratio, Bone: 2.12±1.17
  Tumor-to-organ ratio, Heart: 2.48±0.75
  Tumor-to-organ ratio, Intestine: 0.60±0.19
  Tumor-to-organ ratio, Kidney: 0.75±0.28
  Tumor-to-organ ratio, Liver: 0.89±0.27
  Tumor-to-organ ratio, Lung: 1.19±0.43
  Tumor-to-organ ratio, Muscle: 6.11±1.80
  Tumor-to-organ ratio, Spleen: 1.36±0.38
  Tumor-to-organ ratio, Stomach: 0.40±0.20
  whole-body retention: 39.58 ± 2.91 % ID
  tumor uptake with co-injection of antagonist: 0.68 ± 0.06 % ID/g
[3]; 1 h, 0, 10 and 200 μg unlabeled IA
  effect of unlabeled IA co-injection on tumor uptake: blocked by unlabeled IA in a concentration dependent manner
[3]
  tumor uptake: 3.17±0.52 % ID/g
  excretion route: excreted primarily via the renal system
[3]; 2 h
  Tumor-to-organ ratio, Blood: 2.19±0.18
  Tumor-to-organ ratio, Bone: 2.46±0.19
  Tumor-to-organ ratio, Heart: 3.23±0.48
  Tumor-to-organ ratio, Intestine: 0.57±0.07
  Tumor-to-organ ratio, Kidney: 0.85±0.08
  Tumor-to-organ ratio, Liver: 1.02±0.12
  Tumor-to-organ ratio, Lung: 1.50±0.09
  Tumor-to-organ ratio, Muscle: 4.68±0.31
  Tumor-to-organ ratio, Spleen: 1.30±0.12
  Tumor-to-organ ratio, Stomach: 0.43±0.11
[3]; 4 h
  Tumor-to-organ ratio, Blood: 17.11±5.18
  Tumor-to-organ ratio, Bone: 4.78±1.07
  Tumor-to-organ ratio, Heart: 7.62±1.99
  Tumor-to-organ ratio, Intestine: 0.46±0.15
  Tumor-to-organ ratio, Kidney: 1.22±0.32
  Tumor-to-organ ratio, Liver: 1.59±0.72
  Tumor-to-organ ratio, Lung: 2.47±0.49
  Tumor-to-organ ratio, Muscle: 7.84±1.78
  Tumor-to-organ ratio, Spleen: 2.83±0.81
  Tumor-to-organ ratio, Stomach: 1.53±0.80
  whole-body retention: 27.25 ± 3.67 % ID
Stability in PBS
  stability in PBS: stable
